Results: ChEMBL document CHEMBL5724801, “EUbOPEN Chemogenomics Library - Multiplex” (2024)
Several values for one entry are separate records, joined by “and”; a condition that tells them apart may be missing. Equal entries are not always repeated.

Tested on: Fibroblast
Test: Multiplex assay against human fibroblast
Assay type: toxicity, cell-based
In short: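 Imaging took place on a CQ1 microscope at 37°C and 5% CO2 once compound had been added to live cells stained at seeding with Hoechst33342, BioTracker Green Microtubule Cytoskeleton Dye, MitoTracker Red and Annexin V Alexa Fluor 680. CellPathfinder machine-learning gating classed cells as Hoechst high-intensity objects or normal cells, classed normal cells as having healthy, pyknosed or fragmented nuclei, and classed pyknosed cells as mitotic or apoptotic. Tubulin, mitochondrial-mass and membrane-permeability phenotypes are per cents of the healthy-nucleus cells.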

[1] = 12 h, 1 µM, compound concentration 1 uM
[2] = 12 h, 10 µM, compound concentration 10 uM
[3] = 24 h, 1 µM, compound concentration 1 uM
[4] = 24 h, 10 µM, compound concentration 10 uM
[5] = 48 h, 1 µM, compound concentration 1 uM
[6] = 48 h, 10 µM, compound concentration 10 uM

With `CN1CC[C@@]23CCCC[C@@H]2[C@@H]1Cc1ccc(O)cc13.O=C(O)C(O)C(O)C(=O)O` the “Population Apoptotic (%)” value [1] was 6.98% and 13.16%, the “Population Fragmented Nuclei (%)” value [1] was 5.26% and 4.9% and the “Population Healthy Nuclei (%)” value [1] was 69.59% and 79.59%. For the same compound, the “Population Hoechst High Intensity Objects (%)” value [1] was 0%, the “Population Membrane Permeable-Phenotype (%)” value [1] was 1.68% and 2.05% and the “Population Mitochondria Different-Phenotype (%)” value [1] was 8.4% and 8.21%. For the same compound, the “Population Mitotic Cells (%)” value [1] was 93.02% and 86.84%, the “Population Normal (%)” value [1] was 100% and the “Population Pyknosed Nuclei (%)” value [1] was 25.15% and 15.51%. For the same compound, the “Population Tubulin-Different-Phenotype (%)” value [1] was 15.97% and 20.51%, the “Total Cell Count” value [1] was 171 and 245 and the “Population Apoptotic (%)” value [2] was 8.2% and 12.82%. The “Population Fragmented Nuclei (%)” value [2] was 8.77% and 7.24%, the “Population Healthy Nuclei (%)” value [2] was 64.47% and 79.31% and the “Population Hoechst High Intensity Objects (%)” value [2] was 0%. The “Population Membrane Permeable-Phenotype (%)” value [2] was 2.72% and 2.17%, the “Population Mitochondria Different-Phenotype (%)” value [2] was 6.12% and 5.65% and the “Population Mitotic Cells (%)” value [2] was 91.8% and 87.18%. The “Population Normal (%)” value [2] was 100%, the “Population Pyknosed Nuclei (%)” value [2] was 26.75% and 13.45% and the “Population Tubulin-Different-Phenotype (%)” value [2] was 14.29% and 18.26%. The “Total Cell Count” value [2] was 228 and 290, the “Population Apoptotic (%)” value [3] was 13.16% and 10.71% and the “Population Fragmented Nuclei (%)” value [3] was 6.63% and 3.19%. For the same compound, the “Population Healthy Nuclei (%)” value [3] was 72.38% and 85.66%, the “Population Hoechst High Intensity Objects (%)” value [3] was 0% and the “Population Membrane Permeable-Phenotype (%)” value [3] was 0% and 2.79%. For the same compound, the “Population Mitochondria Different-Phenotype (%)” value [3] was 9.92% and 5.12%, the “Population Mitotic Cells (%)” value [3] was 86.84% and 89.29% and the “Population Normal (%)” value [3] was 100%. The “Population Pyknosed Nuclei (%)” value [3] was 20.99% and 11.16%, the “Population Tubulin-Different-Phenotype (%)” value [3] was 17.56% and 14.88% and the “Total Cell Count” value [3] was 181 and 251. The “Population Apoptotic (%)” value [4] was 17.74% and 18.92%, the “Population Fragmented Nuclei (%)” value [4] was 9.16% and 7.39% and the “Population Healthy Nuclei (%)” value [4] was 68.13% and 79.58%. For the same compound, the “Population Hoechst High Intensity Objects (%)” value [4] was 0%, the “Population Membrane Permeable-Phenotype (%)” value [4] was 2.15% and 2.21% and the “Population Mitochondria Different-Phenotype (%)” value [4] was 5.38% and 4.42%. For the same compound, the “Population Mitotic Cells (%)” value [4] was 82.26% and 81.08%, the “Population Normal (%)” value [4] was 100% and the “Population Pyknosed Nuclei (%)” value [4] was 22.71% and 13.03%. The “Population Tubulin-Different-Phenotype (%)” value [4] was 19.89% and 17.7%, the “Total Cell Count” value [4] was 273 and 284 and the “Population Apoptotic (%)” value [5] was 30.77% and 40%. For the same compound, the “Population Fragmented Nuclei (%)” value [5] was 9.57% and 5.1%, the “Population Healthy Nuclei (%)” value [5] was 84.21% and 89.02% and the “Population Hoechst High Intensity Objects (%)” value [5] was 0%. For the same compound, the “Population Membrane Permeable-Phenotype (%)” value [5] was 0.57% and 3.52%, the “Population Mitotic Cells (%)” value [5] was 69.23% and 60% and the “Population Normal (%)” value [5] was 100%. The “Population Pyknosed Nuclei (%)” value [5] was 6.22% and 5.88%, the “Population Tubulin-Different-Phenotype (%)” value [5] was 6.82% and 14.54% and the “Total Cell Count” value [5] was 209 and 255. The “Population Apoptotic (%)” value [6] was 15.38% and 35.29%, the “Population Fragmented Nuclei (%)” value [6] was 6.34% and 8.95% and the “Population Healthy Nuclei (%)” value [6] was 88.81% and 85.62%. The “Population Hoechst High Intensity Objects (%)” value [6] was 0%, the “Population Membrane Permeable-Phenotype (%)” value [6] was 0.84% and 4.1% and the “Population Mitochondria Different-Phenotype (%)” value [6] was 6.72% and 1.87%. For the same compound, the “Population Mitotic Cells (%)” value [6] was 84.62% and 64.71%, the “Population Normal (%)” value [6] was 100% and the “Population Pyknosed Nuclei (%)” value [6] was 4.85% and 5.43%. The “Population Tubulin-Different-Phenotype (%)” value [6] was 7.56% and 19.4% and the “Total Cell Count” value [6] was 268 and 313.

For `Cc1nc2ccc(Oc3ccc(F)cc3)cc2c(=O)n1C[C@H]1CCCN(C(C)C)C1.Cl`, the “Population Apoptotic (%)” value [1] was 34% and 44%, the “Population Fragmented Nuclei (%)” value [1] was 19% and 24% and the “Population Healthy Nuclei (%)” value [1] was 67% and 47%. The “Population Hoechst High Intensity Objects (%)” value [1] was 5% and 9%, the “Population Mitochondria Different-Phenotype (%)” value [1] was 4% and 8% and the “Population Mitotic Cells (%)” value [1] was 65% and 55%. The “Population Normal (%)” value [1] was 94% and 90%, the “Population Pyknosed Nuclei (%)” value [1] was 13% and 29% and the “Population Tubulin-Different-Phenotype (%)” value [1] was 31% and 70%. The “Total Cell Count” value [1] was 184 and 111, the “Population Apoptotic (%)” value [2] was 53% and 61% and the “Population Fragmented Nuclei (%)” value [2] was 19% and 36%. For the same compound, the “Population Healthy Nuclei (%)” value [2] was 61% and 44%, the “Population Hoechst High Intensity Objects (%)” value [2] was 4% and 3% and the “Population Membrane Permeable-Phenotype (%)” value [2] was 1% and 5%. For the same compound, the “Population Mitochondria Different-Phenotype (%)” value [2] was 22% and 25%, the “Population Mitotic Cells (%)” value [2] was 46% and 38% and the “Population Normal (%)” value [2] was 95% and 96%. For the same compound, the “Population Pyknosed Nuclei (%)” value [2] was 19%, the “Population Tubulin-Different-Phenotype (%)” value [2] was 88% and 80% and the “Total Cell Count” value [2] was 241 and 205. For the same compound, the “Population Apoptotic (%)” value [3] was 66% and 38%, the “Population Fragmented Nuclei (%)” value [3] was 17% and 29% and the “Population Healthy Nuclei (%)” value [3] was 68% and 50%. For the same compound, the “Population Hoechst High Intensity Objects (%)” value [3] was 3% and 7%, the “Population Mitochondria Different-Phenotype (%)” value [3] was 6% and 17% and the “Population Mitotic Cells (%)” value [3] was 33% and 61%. For the same compound, the “Population Normal (%)” value [3] was 96% and 92%, the “Population Pyknosed Nuclei (%)” value [3] was 13% and 20% and the “Population Tubulin-Different-Phenotype (%)” value [3] was 30% and 73%. The “Total Cell Count” value [3] was 186 and 112, the “Population Apoptotic (%)” value [4] was 67% and 54% and the “Population Fragmented Nuclei (%)” value [4] was 27% and 30%. The “Population Healthy Nuclei (%)” value [4] was 58% and 52%, the “Population Hoechst High Intensity Objects (%)” value [4] was 3% and 6% and the “Population Membrane Permeable-Phenotype (%)” value [4] was 0% and 1%. For the same compound, the “Population Mitochondria Different-Phenotype (%)” value [4] was 27% and 29%, the “Population Mitotic Cells (%)” value [4] was 32% and 45% and the “Population Normal (%)” value [4] was 96% and 93%. For the same compound, the “Population Pyknosed Nuclei (%)” value [4] was 13% and 17%, the “Population Tubulin-Different-Phenotype (%)” value [4] was 84% and 87% and the “Total Cell Count” value [4] was 290 and 187. For the same compound, the “Population Apoptotic (%)” value [5] was 66% and 42%, the “Population Fragmented Nuclei (%)” value [5] was 25% and 36% and the “Population Healthy Nuclei (%)” value [5] was 66% and 44%. The “Population Hoechst High Intensity Objects (%)” value [5] was 3% and 5%, the “Population Membrane Permeable-Phenotype (%)” value [5] was 0% and 6% and the “Population Mitotic Cells (%)” value [5] was 33% and 57%. For the same compound, the “Population Normal (%)” value [5] was 96% and 94%, the “Population Pyknosed Nuclei (%)” value [5] was 8% and 19% and the “Population Tubulin-Different-Phenotype (%)” value [5] was 33% and 68%. The “Total Cell Count” value [5] was 184 and 105, the “Population Apoptotic (%)” value [6] was 66% and 68% and the “Population Fragmented Nuclei (%)” value [6] was 23% and 33%. For the same compound, the “Population Healthy Nuclei (%)” value [6] was 65% and 53%, the “Population Hoechst High Intensity Objects (%)” value [6] was 9% and 3% and the “Population Membrane Permeable-Phenotype (%)” value [6] was 0% and 2%. For the same compound, the “Population Mitochondria Different-Phenotype (%)” value [6] was 20% and 19%, the “Population Mitotic Cells (%)” value [6] was 33% and 32% and the “Population Normal (%)” value [6] was 90% and 96%. The “Population Pyknosed Nuclei (%)” value [6] was 10% and 12%, the “Population Tubulin-Different-Phenotype (%)” value [6] was 85% and the “Total Cell Count” value [6] was 290 and 201.
